Data reported in PMC3702173 (Circulation research, 2013).
Entries after “also recorded” stand apart in the source; their conditions may differ.

Key:
[1] = tested on: murine monocytes (ICAM-1 or VCAM-1 binding); assay type: cell-based, mouse; details: PMA 50ng/ml, MCP-1 50ng/ml, CRAMP 1µg/ml; ICAM-1-Fc or VCAM-1-Fc; n=5
In short: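 Mouse peripheral leukocytes exposed to PMA (50ng/ml), MCP-1 (50ng/ml) or CRAMP (1µg/ml) with ICAM-1-Fc or VCAM-1-Fc plus anti-Fc antibody; monocyte subsets gated by CD45, CD11b, CD115 and Gr1 staining; ligand binding read by flow cytometry; n=5.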

[2] = tested on: human non-classical CD14^+CD16^++ monocytes; assay type: cell-based; details: LL37 (1µg) deposited 15 min prior to perfusion; TNF-activated HUVEC; n=6
In short: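 Human non-classical CD14+CD16++ monocytes perfused in a flow chamber over HUVEC monolayers activated with TNF (20ng, 12h); LL37 (1µg) deposited on the monolayer 15 min before perfusion; adherent cells counted; n=6.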

[3] = tested on: endothelial adhesion molecules on HUVEC; assay: Expression of endothelial adhesion molecules on HUVEC; assay type: cell-based, human; details: treatment of HUVEC with LL37
HUVEC = assay: Transendothelial transport; assay type: cell-based, human; details: for Effect on transendothelial LL37 transportation: pretreatment of HUVEC with inhibitor or enzyme
P2X7 [4] = assay: Surface plasmon resonance, receptor proteoliposomes on immobilized LL37; assay type: binding; details: LL37 immobilized on CM4 chip; receptor-containing proteoliposomes; not shown
DARC = assay: Interaction of DARC and LL37; assay type: binding; details: Online Figure IV
[5] = tested on: classical CD14^++CD16^− monocytes; assay type: cell-based, human; details: for Monocyte adhesion to P-selectin/ICAM-1 or P-selectin/VCAM-1: substance coimmobilized, LL37/MCP1 n=8, mLL37 n=3
[6] = tested on: activated CD11b and VLA4 (β1- and β2-integrins) on monocytes; assay: Integrin activation; assay type: cell-based, human; details: LL37 1µg/ml; for Integrin activation on non-classical CD14^+CD16^++ monocytes: MCP-1 50ng/ml, Online Figure V
FPR2 = details: ref [6]; cited from earlier work
monocytes = details: ref [40]; cited from earlier work
P2X7 [7] = details: LPS-primed monocytes; via P2X7; ref [41]; cited from earlier work
[8] = tested on: various T-cells, smooth muscle cells, and epithelial cells; details: ref [44], [45]; cited from earlier work
neutrophils = details: ref [24]; cited from earlier work
[9] = tested on: classical monocytes (Ly6C^+); assay type: in vivo, mouse
[10] = tested on: endothelium (baso-apical transport of CRAMP); assay type: in vivo, mouse; details: n=4
In short: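 Neutropenic Darc−/− mice (1A8, 50µg/mouse i.p., 8h before stimuli) were injected intrascrotally with TNF (50ng, 4h) plus CRAMP (1µg). Fluorescent beads conjugated with anti-CRAMP antibody were then injected, and immobilised luminal beads were counted by intravital microscopy; n=4.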

classical monocytes = assay: Classical monocyte accumulation in peritoneum upon stimulation with TNF; assay type: in vivo, mouse; details: CRAMP-deficient mice, local application of CRAMP, unpublished data
non-classical monocytes = details: mouse cremaster muscle in vivo
In short: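 Cx3cr1egfp/WT mice, either with intact white cell count or made neutropenic with 1A8 (50µg i.p., 12h before), got TNF (50ng, 12h) intrascrotally. Anti-Ly6C (1µg i.v.) separated subsets, with non-classical monocytes GFP+ only. Cremaster adhesion was quantified by intravital microscopy; n=6.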

CCCCCCCCCCCCCC(=O)O[C@@H]1[C@@H](C)[C@@]2(O)[C@@H](C=C(CO)C[C@]3(O)C(=O)C(C)=C[C@@H]23)[C@@H]2C(C)(C)[C@]12OC(C)=O [PMA, phorbol-12-myristate-13-acetate, reference compound]
ICAM-1 and VCAM-1 binding to classical monocytes [1]: increased binding of ICAM-1 or VCAM-1

LL37: human cathelicidin; linear peptide; FITC-labelled form used in transport experiment
Adhesion of non-classical monocytes, in vitro flow chamber [2]: not of non-classical monocytes | Effect on expression of endothelial adhesion molecules [3]: did not impact on expression of endothelial adhesion molecules | Transendothelial LL37 transportation at 4°C (HUVEC; 4 °C, n=6): abrogated at 4 °C | Time until LL37 accumulation on HUVEC surface (HUVEC; time course, antibody-stained surface-bound LL37): ≥ 2 h | Binding to P2X7 (P2X7 [4]): no interaction with LL37 | Interaction with DARC (DARC): could not detect an interaction between DARC and LL37 | Monocyte adhesion to P-selectin/ICAM-1 or P-selectin/VCAM-1 [5]: strongly enhanced monocyte adhesion | Integrin activation on non-classical CD14^+CD16^++ monocytes [6]: not on non-classical CD14^+CD16^++ monocytes | Effect of serum on direct chemotactic activity (FPR2): not affected by serum | Production and release of IL8 (monocytes): induces the production and release of IL8 from monocytes | Processing and release of IL-1 β (P2X7 [7]): induced processing and release of the potent cytokine IL-1 β | Apoptosis [8]: promotes apoptosis in various T-cells, smooth muscle cells, and epithelial cells | Apoptotic cell death in neutrophils (neutrophils): inhibit apoptotic cell death in neutrophils

Cc1ccc2c(c1)C1(CCN(CCc3nc(-c4ccccc4)oc3C)CC1)OC(=O)N2 [RS504393, reference compound]
Effect on MCP1-mediated monocyte adhesion ([5]; RS504393 1µM, P-selectin/ICAM-1 or P-selectin/VCAM-1, n=8): blocked

O=C(Nc1ccc([N+](=O)[O-])cc1O)Nc1ccccc1Br [SB225002]
Effect on transendothelial LL37 transportation (HUVEC; n=6): did not impact on transendothelial LL37 transportation

boc-PLPLP
Effect on transendothelial LL37 transportation (HUVEC; n=6): did not impact on transendothelial LL37 transportation

COc1cc2c(c(OC)c1OC)-c1ccc(OC)c(=O)cc1[C@@H](NC(C)=O)CC2 [colchicine]
Effect on transendothelial LL37 transportation (HUVEC; n=6): abrogated

Cc1ccc(C(=O)Nc2ccc(S(=O)(=O)O)c3cc(S(=O)(=O)O)cc(S(=O)(=O)O)c23)cc1NC(=O)c1cccc(NC(=O)Nc2cccc(C(=O)Nc3cc(C(=O)Nc4ccc(S(=O)(=O)O)c5cc(S(=O)(=O)O)cc(S(=O)(=O)O)c45)ccc3C)c2)c1 [suramin]
Effect on transendothelial LL37 transportation (HUVEC; n=6): did not impact on transendothelial LL37 transportation

MCP1: classical chemokine, CCR2 ligand (CCL2/MCP-1)
Monocyte adhesion to P-selectin/ICAM-1 or P-selectin/VCAM-1 [5]: strongly enhanced monocyte adhesion | Integrin activation on non-classical CD14^+CD16^++ monocytes [6]: not on non-classical CD14^+CD16^++ monocytes | ICAM-1 and VCAM-1 binding to classical monocytes [1]: increased binding of ICAM-1 or VCAM-1

C=C1[C@@H](C)[C@H]2[C@H](Cc3ccccc3)NC(=O)[C@]23OC(=O)/C=C/[C@H](O)CCC[C@@H](C)C/C=C/[C@H]3[C@@H]1O [cytochalasin B]
Effect on transendothelial LL37 transportation (HUVEC; n=6): abrogated

CRAMP
Adhesion of classical monocytes in Cramp^−/− mice ([9]; Cramp^−/− mice, intrascrotal TNF with CRAMP 1µg vs TNF alone, n=5): restored the defect in Cramp^−/− mice; also recorded: restores adhesion of classical monocytes | Adhesion of classical monocytes, overall statement, mouse cremaster ([9]; mouse cremaster muscle in vivo): induce adhesion of classical monocytes | Adhesion of classical monocytes in Fpr1^−/− mice ([9]; neutropenic Fpr1^−/− mice, TNF and CRAMP 1µg, n=6): resulted in increased adhesion in Fpr1^−/− mice | Adhesion of classical monocytes in Fpr2^−/− mice ([9]; neutropenic Fpr2^−/− mice, TNF and CRAMP 1µg, n=6): this response was not observed in Fpr2^−/− mice | Transportation of CRAMP across endothelium in Darc^−/− mice ([10]; neutropenic Darc^−/− mice, TNF 50ng, 4h, and CRAMP 1µg intrascrotal): maintained in Darc^−/− mice | Luminal CRAMP in WT mice ([10]; neutropenic WT mice, TNF 50ng and CRAMP 1µg intrascrotal): luminal CRAMP was detected 4h after intrascrotal CRAMP injection | ICAM-1 and VCAM-1 binding to classical monocytes [1]: increased binding of ICAM-1 or VCAM-1; also recorded: enhances ICAM-1 and VCAM-1 binding to classical monocytes | Accumulation of classical monocytes into peritoneum (classical monocytes): rescued by local application of CRAMP | Adhesion of non-classical monocytes, mouse cremaster (non-classical monocytes): not of non-classical monocytes

CCCCOc1ccc(C(=O)NN2C(=O)c3ccccc3NC2c2ccc(O)cc2)cc1 (stereo not shown) [quin-C7, reference compound]
Effect on LL37-induced integrin activation ([6]; quin-C7 1µM, U73122 100nM, classical monocytes, n=4): fully abrogated integrin activation induced by LL37

CCCCC[C@@H](O)[C@H]1C(=O)O[C@H](C)[C@@H](O)/C=C/C=C/C=C/C=C/C=C(\C)[C@@H](O)C[C@H](O)C[C@H](O)C[C@H](O)C[C@H](O)C[C@H](O)C[C@@H]1O [filipin]
Effect on transendothelial LL37 transportation (HUVEC; n=6): clear-cut decreases of LL37 transcytosis
